# In ChEMBL document CHEMBL5236607, “Membrane-Active Cyclic Amphiphilic Peptides: Broad-Spectrum Antibacterial Activity Alone and in Combination with Antibiotics” (J Med Chem, 2022):
# Peptide text beside a SMILES is read from it.
# Assay: Therapeutic index, ratio of HC50 for human RBC to MIC for methicillin resistant Staphylococcus aureus ATCC BAA-1556
# Outline: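 Human RBCs washed in PBS pH 7.4 and mixed 1:1 with two-fold peptide dilutions (4% v/v suspension), 2 h at 37 °C. Hemoglobin in supernatant read at 567 nm against PBS (0%) and 1% Triton X-100 (100%). HC50 is the concentration giving 50% hemolysis. Index is HC50 divided by MIC against MRSA.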
row,SMILES,TI
1,N=C(N)NCCC[C@@H]1NC(=O)[C@H](CCCNC(=N)N)NC(=O)[C@H](CCCNC(=N)N)NC(=O)[C@H](Cc2c[nH]c3ccccc23)NC(=O)[C@H](Cc2c[nH]c3ccccc23)NC(=O)[C@H](Cc2c[nH]c3ccccc23)NC(=O)[C@H](Cc2c[nH]c3ccccc23)NC(=O)[C@H](CCCNC(=N)N)NC1=O (cyclo(RRRRWWWW)),43.8
2,N=C(N)NCCC[C@@H]1NC(=O)[C@H](CCCNC(=N)N)NC(=O)[C@H](CCCNC(=N)N)NC(=O)[C@H](Cc2c[nH]c3ccccc23)NC(=O)[C@H](Cc2c[nH]c3ccccc23)NC(=O)[C@H](Cc2c[nH]c3ccccc23)NC(=O)[C@H](Cc2c[nH]c3ccccc23)NC(=O)[C@H](Cc2c[nH]c3ccccc23)NC(=O)[C@H](CCCNC(=N)N)NC(=O)[C@H](CCCNC(=N)N)NC1=O,57.5
3,N=C(N)NCCC[C@@H]1NC(=O)[C@H](CCCNC(=N)N)NC(=O)[C@H](CCCNC(=N)N)NC(=O)[C@H](CCCNC(=N)N)NC(=O)[C@H](Cc2c[nH]c3ccccc23)NC(=O)[C@H](Cc2c[nH]c3ccccc23)NC(=O)[C@H](Cc2c[nH]c3ccccc23)NC(=O)[C@H](Cc2c[nH]c3ccccc23)NC(=O)[C@H](Cc2c[nH]c3ccccc23)NC(=O)[C@H](Cc2c[nH]c3ccccc23)NC(=O)[C@H](CCCNC(=N)N)NC(=O)[C@H](CCCNC(=N)N)NC1=O (cyclo(RRRRRRWWWWWW)),10.6
4,N=C(N)NCCC[C@@H]1NC(=O)[C@H](CCCNC(=N)N)NC(=O)[C@H](Cc2c[nH]c3ccccc23)NC(=O)[C@H](Cc2c[nH]c3ccccc23)NC(=O)[C@H](Cc2c[nH]c3ccccc23)NC(=O)[C@H](CCCNC(=N)N)NC1=O (cyclo(WWWRRR)),9.69
5,N=C(N)NCCC[C@@H]1NC(=O)[C@H](CCCNC(=N)N)NC(=O)[C@H](CCCNC(=N)N)NC(=O)[C@H](CCCNC(=N)N)NC(=O)[C@H](Cc2c[nH]c3ccccc23)NC(=O)[C@H](Cc2c[nH]c3ccccc23)NC(=O)[C@H](Cc2c[nH]c3ccccc23)NC(=O)[C@H](Cc2c[nH]c3ccccc23)NC(=O)[C@H](CCCNC(=N)N)NC(=O)[C@H](CCCNC(=N)N)NC(=O)[C@H](CCCNC(=N)N)NC1=O (cyclo(RRRRRRRWWWW)),11.9
6,N=C(N)NCCC[C@@H]1NC(=O)[C@H](CCCNC(=N)N)NC(=O)[C@H](Cc2c[nH]c3ccccc23)NC(=O)[C@H](Cc2c[nH]c3ccccc23)NC(=O)[C@H](Cc2c[nH]c3ccccc23)NC(=O)[C@H](Cc2c[nH]c3ccccc23)NC(=O)[C@H](Cc2c[nH]c3ccccc23)NC(=O)[C@H](Cc2c[nH]c3ccccc23)NC(=O)[C@H](CCCNC(=N)N)NC1=O,1.02
7,N=C(N)NCCC[C@@H]1NC(=O)[C@H](CCCNC(=N)N)NC(=O)[C@H](CCCNC(=N)N)NC(=O)[C@H](CCCNC(=N)N)NC(=O)[C@H](Cc2c[nH]c3ccccc23)NC(=O)[C@H](Cc2c[nH]c3ccccc23)NC(=O)[C@H](Cc2c[nH]c3ccccc23)NC(=O)[C@H](Cc2c[nH]c3ccccc23)NC(=O)[C@H](Cc2c[nH]c3ccccc23)NC(=O)[C@H](CCCNC(=N)N)NC(=O)[C@H](CCCNC(=N)N)NC(=O)[C@H](CCCNC(=N)N)NC1=O (cyclo(RRRRRRRWWWWW)),21.9
8,N=C(N)NCCC[C@@H]1NC(=O)[C@H](CCCNC(=N)N)NC(=O)[C@H](Cc2c[nH]c3ccccc23)NC(=O)[C@H](Cc2c[nH]c3ccccc23)NC(=O)[C@H](Cc2c[nH]c3ccccc23)NC(=O)[C@H](Cc2c[nH]c3ccccc23)NC1=O (cyclo(RRWWWW)),1.33
9,N=C(N)NCCC[C@@H]1NC(=O)[C@H](CCCNC(=N)N)NC(=O)[C@H](Cc2c[nH]c3ccccc23)NC(=O)[C@H](Cc2c[nH]c3ccccc23)NC(=O)[C@H](Cc2c[nH]c3ccccc23)NC(=O)[C@H](Cc2c[nH]c3ccccc23)NC(=O)[C@H](Cc2c[nH]c3ccccc23)NC(=O)[C@H](CCCNC(=N)N)NC1=O (cyclo(RRRWWWWW)),0.63
10,N=C(N)NCCC[C@@H]1NC(=O)[C@H](CCCNC(=N)N)NC(=O)[C@H](Cc2c[nH]c3ccccc23)NC(=O)[C@H](Cc2c[nH]c3ccccc23)NC(=O)[C@H](Cc2c[nH]c3ccccc23)NC(=O)[C@H](Cc2c[nH]c3ccccc23)NC(=O)[C@H](CCCNC(=N)N)NC1=O (cyclo(RRRWWWW)),13.1
